Bioassay records deposited in PubChem by several laboratories.
Only some compounds are listed: those with a hit (about 6.4% of all), similar ones and a draw of the others.
E coli WT exp – growth inhibitors of wild-type E. coli, primary screen, strain BW25113, expanded library, OD600; growth inhibition, % at 100 µM; OD600 absorbance; 98,000 tested, 0.15% active; AID 710, 2007;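 active = growth inhibition above about 50% at one test dose, limit read from the data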;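 note: growth measured after 20 h incubation at 37 °C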
HUVEC inhibit – inhibitors of HUVEC proliferation, primary screen, cell-based, 384-well | CellTiter-Glo luminescence, 72 h; active compounds read low | viability, % at 10 µM (by protocol) | 86,000 tested, 1.1% active | AID 648, 2007;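 active = viability at or below 30%; inactive = viability above 30%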
Ecoli tolC – growth inhibitors of E. coli tolC mutant, primary screen, strain BW25113 ΔtolC::kan, 384-well. OD615. growth inhibition, % at 10 µM (by protocol). 65,000 tested, 2.2% active;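 active = growth inhibition at or above a cutoff equal to the mean over every tested compound plus 3 SD, cut at about 60% in these data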;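 note: growth measured after 20 h incubation at 37 °C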
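Assay system: tolC-deleted E. coli BW25113. Medium: kanamycin-containing LB broth (50 µg/mL). Dosing: 10 µM final, single dose. Timing: bacterial growth with compound for 20 h at 37 °C. Detection: A615 absorbance measurement. Read-out basis: growth inhibition in percent.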
Lung fibro prol – antiproliferative effect on LL 47 fibroblasts – human, LL 47 cells, CellTiter-Glo luminescence, primary screen. AID 719, 2007. viability, % at 10 µM. LL 47 human lung fibroblast viability, ATP luminescence; active compounds read low. 85,000 tested, 1.1% active;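 active = viability at or below 50% in the single dose screen; inactive = viability above 50%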;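 note: compound exposure lasted 72 h before the ATP readout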
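Test system: LL 47 human lung fibroblasts / Incubation: 72 h compound exposure at 37 °C after overnight plating / Technique: luminescent ATP detection, CellTiter-Glo / Compound dosing: 0.1% DMSO in all compound wells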
Jurkat viability – cytotoxicity toward Jurkat T cells, primary screen, cytotoxicity control, cell-based, Jurkat E6.1, 60K MLSMR library. 56,000 tested, 1.2% active. inhibition, % at 4 µM. Jurkat E6.1 viability, ATP luminescence, 48 h;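 active = inhibition above the mean inhibition of all tested compounds plus 3 SD, cut at about 28% in these data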
H69AR inhibit – proliferation blockers of H69AR lung cancer cells, primary screen, cell-based, human, 86K library | 85,000 tested, 6% active | H69AR lung tumor viability, ATP luminescence, 72 h; active compounds read low | viability, % at 10 µM | AID 598, 2007;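 active = viability at or below 40%; inactive = viability above 40%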;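 note: multidrug resistant small cell line overexpressing MRP-1 efflux transporter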
Of the large screens only hits and unclear results are named; the others gave an inactive call.

CC(C)CNC(=O)c1c(N)n(Cc2ccc3c(c2)OCO3)c2nc3ccccc3nc12	H69AR inhibit 25.9 (no result: Ecoli tolC, Jurkat viability)
CCC(=NCc1ccco1)c1c(O)n(C2CCCCC2)c(=O)[nH]c1=O	H69AR inhibit 31.9
COc1ccccc1OCCCn1cc(C(=O)c2ccco2)c2ccccc21	none
COc1ccc(C2NCc3ccc4c(c3-n3cccc32)OCO4)cc1O (centres undefined)	Jurkat viability 77.9, H69AR inhibit 29.3
O=P(O)(O)C12CC3CC(CC(C3)C1)C2	none
Cc1ccc(N2C(=O)NC(=O)/C(=C/c3ccc(OC(=O)c4cccs4)cc3)C2=O)cc1	none (no result: HUVEC inhibit, Ecoli tolC, Lung fibro prol, Jurkat viability, H69AR inhibit)
COc1ccc2c(c1)CC1(CN2C)C(=O)NC(=O)N(c2ccc(C)cc2)C1=O (centres undefined)	none
CC(C)(C)n1c(O)c(C=Nc2ccc3c(c2)CCC3)c(=O)[nH]c1=O	Ecoli tolC 81.6 (no result: H69AR inhibit)
C1=C(CCNCc2ccccc2)CCCC1	E coli WT exp 94.0 (no result: HUVEC inhibit, Ecoli tolC, Lung fibro prol, Jurkat viability, H69AR inhibit)
FC(F)(F)c1ccc2c(c1)ncn2C1CCN(Cc2nnnn2C2CCCCC2)CC1	H69AR inhibit 37.3
Cc1ccc(-c2nc(N(C)C3CCN(C)CC3)c3ccccc3n2)cc1	HUVEC inhibit 4.3, Lung fibro prol 38.3, H69AR inhibit 2.7 (no result: Ecoli tolC, Jurkat viability)
CN1CCC(N(C)c2ncnc3ccc(Br)cc23)CC1	none
CCOC(=O)C1C(=O)N(C)C2(C)CC1c1cc(OC)ccc1O2 (centres undefined)	none
O=C(c1cccs1)c1cn(Cc2ccccc2Cl)c2ccccc12	H69AR inhibit 33.6 (no result: Ecoli tolC, Jurkat viability)
Cc1nc2c(=O)n(C)c(=O)nc-2n(C)n1	HUVEC inhibit 5.6, Lung fibro prol 2.5, H69AR inhibit 2.6 (no result: E coli WT exp, Ecoli tolC, Jurkat viability)
CCC(=O)c1c(O)n(C2CCCCCC2)c(=O)[nH]c1=O	none
CCN(CC)CCCN=Cc1c(O)n(CCc2ccc(OC)c(OC)c2)c(=O)[nH]c1=O	none
Cc1[nH]c2c(C(F)(F)F)cccc2c1CCN	Jurkat viability 52.6, H69AR inhibit 17.7
COc1cccc(-n2c(-c3ccoc3)nc3ccccc3c2=O)c1	none (no result: Ecoli tolC, Jurkat viability)
CCC(=NCc1cccnc1)c1c(O)n(C2CCCCC2)c(=O)[nH]c1=O	none
CCCNC(=O)c1c(N)n(Cc2ccc3c(c2)OCO3)c2nc3ccccc3nc12	none (no result: HUVEC inhibit, Lung fibro prol, H69AR inhibit)
CCCCc1nc2ccccc2c(=O)n1-c1ccc(Cl)cc1[N+](=O)[O-]	none (no result: HUVEC inhibit, Ecoli tolC, Lung fibro prol, Jurkat viability, H69AR inhibit)
CCOC(=O)C(O)(c1ccc(NC(=O)NC2CCCCC2)cc1)C(F)(F)F (centres undefined)	none (no result: Ecoli tolC, Jurkat viability)
CCC(=Nc1ccc(OC)cc1OC)c1c(O)n(C2CCCCC2)c(=O)[nH]c1=O	Ecoli tolC 76.9
COCCNC(=O)c1c(N)n(CCC(C)C)c2nc3ccccc3nc12	H69AR inhibit 14.9 (no result: Ecoli tolC, Jurkat viability)
O=c1[nH]c2ccccc2n1C1CCN(CCCC(c2ccc(F)cc2)c2ccc(F)cc2)CC1	HUVEC inhibit 2.7, H69AR inhibit 1.7 (no result: E coli WT exp, Jurkat viability)
CCOC(=O)c1c(-c2ccc(OC)cc2)oc2ccc(OC(=O)N(C)C)cc12	Ecoli tolC 67.8, H69AR inhibit 32.6
CCOC(=O)C1=C(N)Oc2ccccc2C12C(=O)N(CC(=O)OC)C(CC(=O)OC)=C2C(=O)OC (centres undefined)	none (no result: Ecoli tolC, Jurkat viability)
CCn1nc(-c2ccccc2)nc2c(=O)n(C)c(=O)nc1-2	Ecoli tolC 100.0 (no result: HUVEC inhibit, Lung fibro prol, H69AR inhibit)
N#Cc1ccccc1Cn1cc(C(=O)c2cccs2)c2ccccc21	none
COc1ccc(Cn2c(N)c(C(=O)NCc3ccco3)c3nc4ccccc4nc32)cc1OC	none
O=c1[nH]c(CN2CCNCC2)nc2ccccc12	none (no result: Ecoli tolC, Jurkat viability)
CC(C)CCNC(=O)c1c(N)n(Cc2ccc3c(c2)OCO3)c2nc3ccccc3nc12	HUVEC inhibit 14.8, H69AR inhibit 6.1 (no result: Ecoli tolC, Jurkat viability)
CN1/C(=C\C=C\C2=[N+](C)c3ccc4ccccc4c3C2(C)C)C(C)(C)c2ccccc21	E coli WT exp 84.0, HUVEC inhibit 2.0, Lung fibro prol 1.6, H69AR inhibit 0.1 (no result: Ecoli tolC, Jurkat viability)
O=C(c1ccco1)c1cn(Cc2ccc(Cl)cc2)c2ccccc12	H69AR inhibit 10.8 (no result: Ecoli tolC, Jurkat viability)
